This passage reports inhibition in vivo results from ChEMBL document CHEMBL2380287, “PEG mediated synthesis and pharmacological evaluation of some fluoro substituted pyrazoline derivatives as antiinflammatory and analgesic agents” (2013).

This experiment deals with Rattus norvegicus. Briefly: Analgesic activity in rat at 25 mg/kg, po after 60 mins by radiant heat tail flick method relative to control. The format is functional. Conditions: 1 h. The method in brief:
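Rats, six per group, were dosed orally at 25 mg/kg. Analgesia was measured at 60 min by the radiant heat tail flick method and expressed as percentage analgesia. Animals were kept on a 12/12 h light/dark cycle with free access to water and standard pellet diet.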
Background: Thermal pain tests record how soon the animal reacts.

Usually inhibition in vivo stands for the change of the read-out against control, counted positive when it falls. Consider `COc1ccc(-c2nn(-c3ccccc3)cc2C2CC(c3ccc(F)cc3)=NN2c2ccccc2)cc1` (stereo not given), for which the inhibition in vivo at 25 mg/kg was 66%.

For the molecule `Cc1ccc(-c2nn(-c3ccccc3)cc2C2CC(c3ccc(F)cc3)=NN2c2ccccc2)cc1` (stereo not given), the inhibition in vivo at 25 mg/kg came to 110%.

As to `Fc1ccc(C2=NN(c3ccccc3)C(c3cn(-c4ccccc4)nc3-c3ccc(Cl)cc3)C2)cc1` (stereo not given), the inhibition in vivo at 25 mg/kg is 43%.

As for `CC(=O)N1N=C(c2ccc(F)cc2)CC1c1cn(-c2ccccc2)nc1-c1ccc(Cl)cc1` (stereo not given), the inhibition in vivo at 25 mg/kg is 44%.

Consider `CC(=O)Oc1ccccc1C(=O)O` [ASPIRIN], for which the inhibition in vivo at 25 mg/kg was 119%.

For the molecule `O=[N+]([O-])c1cccc(-c2nn(-c3ccccc3)cc2C2CC(c3ccc(F)cc3)=NN2c2ccccc2)c1` (stereo not given), the inhibition in vivo at 25 mg/kg was found to be 108%.

`Fc1ccc(C2=NN(c3ccccc3)C(c3cn(-c4ccccc4)nc3-c3ccc(F)cc3)C2)cc1` (stereo not given): the inhibition in vivo at 25 mg/kg amounted to 41%.

In the case of `CC(=O)N1N=C(c2ccc(F)cc2)CC1c1cn(-c2ccccc2)nc1-c1ccc(Br)cc1` (stereo not given), the inhibition in vivo at 25 mg/kg is 71%.

With `Fc1ccc(C2=NN(c3ccccc3)C(c3cn(-c4ccccc4)nc3-c3ccc(Br)cc3)C2)cc1` (stereo not given), the inhibition in vivo at 25 mg/kg was 71%.

As for `Fc1ccc(C2=NN(c3ccccc3)C(c3cn(-c4ccccc4)nc3-c3ccccc3)C2)cc1` (stereo not given), the inhibition in vivo at 25 mg/kg came to 35%.

As for `COc1ccc(-c2nn(-c3ccccc3)cc2C2CC(c3ccc(F)cc3)=NN2C(C)=O)cc1` (stereo not given), the inhibition in vivo at 25 mg/kg turned out to be 66%.

In the case of `CC(=O)N1N=C(c2ccc(F)cc2)CC1c1cn(-c2ccccc2)nc1-c1ccc(F)cc1` (stereo not given), the inhibition in vivo at 25 mg/kg came to 43%.

Turning to `CC(=O)N1N=C(c2ccc(F)cc2)CC1c1cn(-c2ccccc2)nc1-c1cccc([N+](=O)[O-])c1` (stereo not given), the inhibition in vivo at 25 mg/kg worked out at 109%.

In the case of `CC(=O)N1N=C(c2ccc(F)cc2)CC1c1cn(-c2ccccc2)nc1-c1ccc(C)cc1` (stereo not given), the inhibition in vivo at 25 mg/kg is 110%.

With `CC(=O)N1N=C(c2ccc(F)cc2)CC1c1cn(-c2ccccc2)nc1-c1ccccc1` (stereo not given), the inhibition in vivo at 25 mg/kg turned out to be 35%.
